Columns and labels:
Tubulin beta-1 chain [1] = target: T1, Tubulin beta-1 chain (Homo sapiens, UniProt Q9H4B7); experiment: Percent inhibition of tubulin polymerization at 0.3 uM concentration; type: functional
HCT-15 = experiment: Inhibitory concentration against HCT-15 cells was evaluated; type: functional, cell-based; conditions: Homo sapiens
In short: (§1)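 Cytotoxicity panel covered tumor lines differing in P-glycoprotein expression. Lox melanoma and KM20 have none; NCI-H1299, HCT-15 and S1 express it. Result is the average IC50 (nM) ± SEM.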

KB [2] = experiment: Concentration required to inhibit tumor cell growth in KB-8-5 cells; type: functional, cell-based, Homo sapiens; conditions: Homo sapiens, KB
In short: (§2)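 Cytotoxicity was measured in paclitaxel-sensitive KB-3-1 cells and in KB-8-5 and KB-V1 cells, which express moderate and high P-glycoprotein respectively. Result is the average IC50 (nM) ± SEM; SEM is omitted where it is below 10% of the average.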

KB [3] = experiment: Concentration required to inhibit tumor cell growth in KB-V1 cells; type: functional, cell-based; conditions: Homo sapiens; in short: as §2
Tubulin beta-1 chain [4] = target: T1, Tubulin beta-1 chain; experiment: Binding affinity towards tubulin; e = no evidence for binding
NCI-H1299 = experiment: Inhibitory concentration against NCI-H1299 cells was evaluated; type: functional, cell-based; conditions: Homo sapiens; in short: as §1
LOX IMVI = experiment: Inhibitory concentration against Lox melanoma cells; type: functional, cell-based; conditions: Homo sapiens; in short: as §1
[5] = Concentration required to inhibit tumor cell growth in KB-3-1 cells; type: functional, cell-based, Homo sapiens; conditions: Homo sapiens, KB 3-1; in short: as §2
[6] = Inhibitory concentration against KM20 cells was evaluated; type: functional, cell-based, Homo sapiens; in short: as §1
Mus musculus [7] = experiment: Minimum effective dose was evaluated in lox melanoma human tumor graft model in athymic mice when administered intravenously; conditions: iv, read-out: MED
Tubulin beta-1 chain [8] = target: T1, Tubulin beta-1 chain; experiment: Binding affinity towards tubulin
[9] = Inhibitory concentration against S1 cells was evaluated; type: functional, cell-based; in short: as §1
Mus musculus [10] = experiment: Minimum tolerated dose was evaluated in lox melanoma human tumor graft model in athymic mice when administered intravenously
Tubulin beta-1 chain [11] = target: T1, Tubulin beta-1 chain; experiment: Binding affinity towards tubulin; d = weak binding
KB 3-1 = experiment: Inhibitory concentration against KB-3-1 cells was evaluated; type: functional, cell-based; conditions: Homo sapiens
In short: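 Cytotoxicity was measured in paclitaxel-sensitive KB-3-1 human carcinoma cells. The value is the average IC50 in nM ± SEM; where no SEM is given, it is under 10% of the average.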

T1 sequence (Q9H4B7 whole entry): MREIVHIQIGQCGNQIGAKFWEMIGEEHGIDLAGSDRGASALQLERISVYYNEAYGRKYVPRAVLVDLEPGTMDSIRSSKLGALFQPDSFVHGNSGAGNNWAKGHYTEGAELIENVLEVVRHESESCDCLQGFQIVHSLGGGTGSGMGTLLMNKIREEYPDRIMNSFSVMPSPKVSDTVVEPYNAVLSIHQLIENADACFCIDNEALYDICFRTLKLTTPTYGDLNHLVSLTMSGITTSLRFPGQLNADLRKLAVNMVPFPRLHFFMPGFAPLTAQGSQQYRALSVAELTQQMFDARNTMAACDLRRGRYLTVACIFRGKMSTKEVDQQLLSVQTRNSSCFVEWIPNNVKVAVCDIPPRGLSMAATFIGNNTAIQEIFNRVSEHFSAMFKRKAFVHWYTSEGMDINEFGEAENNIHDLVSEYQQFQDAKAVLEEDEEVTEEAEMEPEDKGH

Kd (Tubulin beta-1 chain [11])	IC50 (KB 3-1) [nM]	Compound	inhibition (Tubulin beta-1 chain [1]) [%]	IC50 (HCT-15) [nM]	IC50 (KB [2]) [nM]	IC50 (KB [3]) [nM]	Kd (Tubulin beta-1 chain [4])	IC50 (NCI-H1299) [nM]	IC50 (LOX IMVI) [nM]	IC50 [5] [nM]	IC50 [6] [nM]	minimal effective dose (Mus musculus [7]) [mg/kg]	Kd (Tubulin beta-1 chain [8]) [nM]	IC50 [9] [nM]	MTD (Mus musculus [10]) [mg/kg]
–	–	C/C(=C\[C@H](C(C)C)N(C)C(=O)[C@@H](NC(=O)[C@@H](C)C(C)(C)c1ccccc1)C(C)(C)C)C(=O)O	94	1200	639	> 3000	No evidence for binding	1070	1380	561	–	–	–	–	–
–	–	CN[C@H](C(=O)N[C@H](C(=O)N(C)[C@H](/C=C(\C)C(=O)O)C(C)C)C(C)(C)SC)C(C)(C)c1ccccc1	76	18.6	7.1	303	–	15.8	3	2.7	6	0.5	700	–	–
–	–	CN[C@H](C(=O)N[C@H](C(=O)N(C)[C@H](/C=C(\C)C(=O)O)C(C)C)C(C)(C)C)C(C)(C)C1CCCCC1	93	–	5.7	155	–	–	–	3.9	–	1	1200	–	–
–	–	CNC(=O)/C(C)=C/[C@H](C(C)C)N(C)C(=O)[C@@H](NC(=O)[C@@H](NC)C(C)(C)c1ccccc1)C(C)(C)C	78	25.5	129	1590	–	90	–	68	–	–	–	657	–
–	–	CN[C@H](C(=O)N[C@H](C(=O)N(C)[C@H](C[C@@H](C)C(=O)O)C(C)C)C(C)(C)C)C(C)(C)c1ccccc1	99	–	19.1	1320	–	–	–	8.5	–	–	4000	–	–
–	–	CCOC(=O)/C(C)=C/[C@H](C(C)C)N(C)C(=O)[C@@H](NC(=O)[C@@H](NC)C(C)(C)c1ccccc1)C(C)(C)C	97	575	499	1870	–	100	13.9	34	–	0.4	4000	–	–
–	–	C/C(=C\[C@H](C(C)C)N(C)C(=O)[C@@H](NC(=O)[C@@H](N(C)C)C(C)(C)c1ccccc1)C(C)(C)C)C(=O)O	93	–	3.7	116	–	–	–	1.6	–	1	–	–	–
–	–	CCCC[C@@H](/C=C(\C)C(=O)O)N(C)C(=O)[C@@H](NC(=O)[C@@H](NC)C(C)(C)c1ccccc1)C(C)(C)C	52	–	78	> 3000	–	268	–	36	53	–	–	–	–
–	–	CN[C@H](C(=O)N[C@H](C(=O)N(C)[C@H](/C=C(\C)C(=O)O)C(C)C)C(C)C)C(C)(C)c1ccccc1	78	–	11	288	–	–	–	5.2	–	0.7	–	–	>3
–	–	CN[C@H](C(=O)N[C@H](C(=O)N(C)[C@H](/C=C(\C)C(=O)N1CCN(C)CC1)C(C)C)C(C)(C)C)C(C)(C)c1ccccc1	69	–	60	2330	–	–	–	33	–	3	–	–	15
–	–	CN[C@H](C(=O)N[C@H](C(=O)N(C)[C@H](/C=C(\C)C(=O)O)C(C)C)C(C)(C)C)C(C)(C)c1ccccc1 [TALTOBULIN]	88	4.2	–	77.4	–	6.8	1.4	–	1.8	0.2	260	3.7	1.6
–	–	CN[C@H](C(=O)N[C@H](C(=O)N(C)[C@H](/C=C(\C)C(=O)N1CCOCC1)C(C)C)C(C)(C)C)C(C)(C)c1ccccc1	69	–	75	1190	–	–	–	42	–	3	–	–	–
Weak binding	–	CN[C@@H](C(=O)N[C@H](C(=O)N(C)[C@H](/C=C(\C)C(=O)O)C(C)C)C(C)(C)C)C(C)(C)c1ccccc1 (single isomer, unassigned)	91	58	39	879	–	79	37	28	–	–	–	–	–
–	–	C/C(=C\[C@H](C(C)C)N(C)C(=O)[C@@H](NC(=O)[C@@H](N(C)CCO)C(C)(C)c1ccccc1)C(C)(C)C)C(=O)O	72	–	62	> 3000	–	–	–	45	–	–	1000	–	–
–	–	CC/C(=C\[C@H](C(C)C)N(C)C(=O)[C@@H](NC(=O)[C@@H](NC)C(C)(C)c1ccccc1)C(C)(C)C)C(=O)O	83	20.8	14	513	–	19.3	6.3	5.4	6.6	2	–	–	–
–	–	CN[C@H](C(=O)N[C@H](C(=O)N[C@H](/C=C(\C)C(=O)O)C(C)C)C(C)(C)C)C(C)(C)c1ccccc1	79	204	130	> 3000	–	54	23	43	–	–	–	–	–
–	3.9	CC(=O)O[C@H]1C(=O)[C@@]2(C)[C@H]([C@H](OC(=O)c3ccccc3)[C@]3(O)C[C@H](OC(=O)[C@H](O)[C@@H](NC(=O)c4ccccc4)c4ccccc4)C(C)=C1C3(C)C)[C@]1(OC(C)=O)CO[C@@H]1C[C@@H]2O [PACLITAXEL]	–	438	–	–	–	37.7	17.3	–	8.9	–	–	92	–
–	–	CN[C@H](C(=O)N[C@H](C(=O)N(C)[C@H](/C=C(\C)C(=O)O)C(C)C)C(C)(C)C)C1(c2ccccc2)CCCC1	77	–	63	2660	–	–	–	59	–	–	–	–	–
–	–	C=CC[C@@H](C(=O)N[C@H](C(=O)N(C)[C@H](/C=C(\C)C(=O)O)C(C)C)C(C)(C)C)C(C)(C)c1ccccc1	63	–	1200	> 6000	–	–	–	1150	–	–	–	–	–
–	–	C/C(=C\[C@H](C(C)C)N(C)C(=O)[C@@H](NC(=O)[C@@H](O)C(C)(C)c1ccccc1)C(C)(C)C)C(=O)O	21	–	> 3000	> 3000	–	–	–	> 3000	–	–	–	–	–
–	–	C/C(=C\[C@H](C(C)C)N(C)C(=O)[C@@H](NC(=O)[C@H](C(C)(C)c1ccccc1)S(C)(=O)=O)C(C)(C)C)C(=O)O	80	–	2110	> 3000	–	–	–	1750	–	–	–	–	–
–	–	CN[C@H](C(=O)N[C@H](C(=O)N(C)[C@H](/C=C(\C)C(=O)NO)C(C)C)C(C)(C)C)C(C)(C)c1ccccc1	75	–	227	> 3000	–	–	–	39	–	–	–	–	–
–	–	CN[C@H](C(=O)N[C@H](C(=O)N(C)[C@H](/C=C(\C)C(=O)O)C(C)C)C(C)(C)C)C(C)(C)c1ccc(OC)cc1	91	6.9	4.1	143	–	10	1.1	1.4	–	0.1	700	7.3	1.6
–	–	CC[C@H](C(=O)N[C@H](C(=O)N(C)[C@H](/C=C(\C)C(=O)O)C(C)C)C(C)(C)C)C(C)(C)c1ccccc1	54	–	1200	5250	–	–	–	912	–	–	–	–	–
–	–	C/C(=C\[C@H](C(C)C)N(C)C(=O)[C@@H](NC(=O)[C@@H](C(C)(C)c1ccccc1)S(C)(=O)=O)C(C)(C)C)C(=O)O	80	–	2110	> 3000	–	–	–	1750	–	–	–	–	–
